Data published in ChEMBL document CHEMBL5260797, “N-(1-Benzyl-3,5-dimethyl-1H-pyrazol-4-yl)benzamides: Antiproliferative Activity and Effects on mTORC1 and Autophagy” (ACS Med Chem Lett, 2017).
In brackets after ≈: the same amount, converted by molar mass. Activity calls are given as the source filed them. No cut-off for these calls is given here.

Tests used:
[1] = tested on: ARPE-19; experiment: Inhibition of autophagy in human ARPE-19 cells assessed as fold decrease in LC3 turnover at 10 uM pretreated for 30 mins with cells followed by incubation for 4 hrs under starvation condition by Western blot analysis; details: time 4.5 hrs
[2] = tested on: ARPE-19; experiment: Induction of autophagy in human ARPE-19 cells assessed as increase in LC3-2 conversion measured after 4 hrs by Western blot analysis; format: functional, cell-based; details: dose 25-50 µM
Procedure, shortened: (§1)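 ARPE-19 cells treated 4 h in complete medium without starvation with increasing concentrations (10, 25, 50 μM) or DMSO. LC3 detected by Western blot; LC3-II/actin ratio expressed as fold increase over DMSO control, n = 3.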

[3] = target: T1, mTORC1 (Homo sapiens) (UniProt P42345+Q8N122+Q9BVC4); experiment: Inhibition of mTORC1 in human ARPE19 cells measured after 4 hrs by Western blot analysis; format: cell-based; details: ARPE-19, dose 10-50 µM
Procedure, shortened: (§2)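 ARPE-19 cells treated 4 h without starvation with increasing concentrations or DMSO. Basal mTORC1 activity measured by Western blot as phosphorylated P70/total P70, with DMSO set to 100%.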

[4] = Metabolic stability in mouse plasma assessed as parent compound remaining measured after 6 hrs by LC-MS/MS analysis; format: ADME, cell-free; details: read-out: Stability
[5] = Metabolic stability in mouse plasma assessed as parent compound remaining measured after 24 hrs by LC-MS/MS analysis; format: ADME, cell-free; details: read-out: Stability
[6] = Cytotoxicity against human ARPE-19 cells assessed as cell viability measured after 72 hrs by MTT assay; format: toxicity, cell-based
[7] = tested on: MIA PaCa-2; experiment: Antiproliferative activity against human MIA PaCa-2 cells assessed as cell viability measured after 72 hrs by MTT assay; format: functional, cell-based; details: MIA PaCa-2, 72 h
Procedure, shortened: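 MIA PaCa-2 pancreatic cancer cells; EC50 values determined in triplicate.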

[8] = tested on: ARPE-19; experiment: Induction of autophagy in human ARPE-19 cells assessed as fold increase in LC3 turnover at 50 uM measured after 4 hrs by Western blot analysis; format: functional
Procedure, shortened: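 ARPE-19 human retinal pigment epithelial cells exposed 4 h to compound or DMSO in complete medium without starvation. LC3 conversion read by Western blot as LC3-II/actin ratio and expressed as fold increase over DMSO control, n = 3.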

[9] = target: T1, mTORC1 (Homo sapiens); experiment: Inhibition of mTORC1 reactivation in human ARPE-19 cells at 25 to 50 uM preincubated for 4 hrs under starvation/refeed condition measured after 1 hr in complete medium by Western blot analysis; format: cell-based; details: dose 25-50 µM, time 5.0 hrs
[10] = Metabolic stability in human plasma assessed as parent compound remaining measured after 24 hrs by LC-MS/MS analysis; format: ADME, cell-free; details: read-out: Stability
[11] = tested on: ARPE-19; experiment: Induction of autophagy in human ARPE-19 cells assessed as appearance of LC3 non-uniformed shapes at 25 uM pretreated for 30 mins with cells followed by incubation for 4 hrs under starvation condition by immunofluorescence analysis; format: functional, cell-based; details: time 4.5 hrs
Procedure, shortened: (§3)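 ARPE-19 cells starved 4 h in EBSS with 25 μM compound or DMSO. LC3-labeled structures imaged by immunofluorescence, with CD63 as late endosomal/lysosomal marker.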

[12] = tested on: ARPE-19; experiment: Reduction in autophagic flux in human ARPE-19 cells at 25 uM incubated for 4 hrs in complete medium in presence of bafilomycin; format: functional, cell-based
Procedure, shortened: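 ARPE-19 cells in full medium with 100 nM bafilomycin plus compound or DMSO. Autophagic flux read as LC3-II by Western blot.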

[13] = tested on: ARPE-19; experiment: Induction of autophagy in human ARPE-19 cells assessed as LC3 accumulation at 25 to 50 uM measured after 4 hrs under refeed condition by immunofluorescence analysis; format: functional, cell-based; details: dose 25-50 µM
[14] = tested on: ARPE-19; experiment: Induction of autophagy in human ARPE-19 cells assessed as decrease in LC3-2/actin ratio at 10 uM pretreated for 30 mins with cells followed by incubation for 4 hrs under starvation condition by Western blot analysis; format: functional, cell-based; details: time 4.5 hrs
Procedure, shortened: (§4)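 ARPE-19 cells pretreated 30 min at 10 μM (or DMSO). Then 4 h with compound in EBSS starvation medium, or in EBSS with 100 nM bafilomycin. LC3-II/actin quantified by Western blot as fold of DMSO control, n = 3.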

[15] = Metabolic stability in human plasma assessed as parent compound remaining measured after 6 hrs by LC-MS/MS analysis; format: ADME, cell-free; details: read-out: Stability
[16] = tested on: ARPE-19; experiment: Induction of autophagy in human ARPE-19 cells assessed as LC3 level at 25 uM measured after 4 hrs under starvation/refeed condition by immunofluorescence analysis; format: functional, cell-based
Procedure, shortened: (§5)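 ARPE-19 cells starved 4 h in EBSS, then refed 1 h in complete medium containing 25 μM compound or DMSO. LC3 punctae imaged by immunofluorescence, with CD63 co-stain.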

[17] = Thermodynamic aqueous solubility of the compound at pH 7.4 measured after 48 hrs by UV-spectrometry method; format: physicochemical; details: read-out: Therm_solubility
[18] = target: T1, mTORC1 (Homo sapiens); experiment: Inhibition of mTORC1 in human ARPE19 cells at 10 to 50 uM measured after 4 hrs by Western blot analysis related to control; format: cell-based; details: ARPE-19, dose 10-50 µM
Procedure, shortened: as §2

[19] = tested on: ARPE-19; experiment: Induction of autophagy in human ARPE-19 cells assessed fold increase in LC3 turnover at 10 uM pretreated measured after 1 hr under refeed condition by Westernblot analysis; format: functional
Procedure, shortened: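 ARPE-19 cells pretreated 30 min with 10 μM compound or DMSO, starved 4 h in EBSS, then refed 1 h in complete medium with compound or DMSO. LC3-II/actin quantified by Western blot and expressed as fold increase over DMSO control, n = 3.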

[20] = target: T1, mTORC1 (Homo sapiens); experiment: Inhibition of mTORC1 in human ARPE19 cells assessed as decrease in P70/total P70 phosphorylation level at 10 uM measured after 4 hrs by Western blot analysis; format: cell-based; details: ARPE-19
Procedure, shortened: as §2

[21] = tested on: ARPE-19; experiment: Induction of autophagy in human ARPE-19 cells assessed as increase in LC3-labeled punctae at 25 uM measured after 4 hrs by immunofluorescence analysis relative to control; format: functional, cell-based
Procedure, shortened: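 ARPE-19 cells treated 4 h at 25 μM in complete medium without starvation, or with DMSO. LC3 punctae detected by immunofluorescence, with CD63 as late endosomal/lysosomal marker.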

[22] = target: T1, mTORC1 (Homo sapiens); experiment: Inhibition of mTORC1 reactivation in human ARPE-19 cells assessed as reduction of P70 phosphorylation at 10 uM preincubated for 4 hrs under starvation/refeed condition measured after 1 hr in complete medium by Western blot analysis; format: cell-based; details: time 5.0 hrs
Procedure, shortened: (§6)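 ARPE-19 cells starved 4 h in EBSS, then refed 1 h in complete medium with 10 μM compound or DMSO. mTORC1 reactivation read by Western blot as phosphorylation of P70 and 4EBP1.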

[23] = tested on: ARPE-19; experiment: Induction of autophagy in human ARPE-19 cells assessed as LC3 enlarged structures at 25 uM pretreated for 30 mins with cells followed by incubation for 4 hrs under starvation condition by immunofluorescence analysis; format: functional, cell-based; details: time 4.5 hrs
Procedure, shortened: as §3

[24] = tested on: ARPE-19; experiment: Induction of autophagy in human ARPE-19 cells assessed as increase in LC3-2 conversion at 25 to 50 uM measured after 4 hrs by Western blot analysis; format: functional, cell-based; details: dose 25-50 µM
Procedure, shortened: as §1

[25] = tested on: ARPE-19; experiment: Induction of autophagy in human ARPE-19 cells assessed as decrease in LC3-2/actin ratio at 10 uM pretreated for 30 mins with cells followed by incubation for 4 hrs under starvation condition in presence of bafilomycin by Western blot analysis; format: functional, cell-based; details: time 4.5 hrs
Procedure, shortened: as §4

[26] = tested on: ARPE-19; experiment: Induction of autophagy in human ARPE-19 cells assessed as increase in LC3-2 conversion at 10 uM measured after 4 hrs by Western blot analysis; format: functional, cell-based
Procedure, shortened: as §1

[27] = tested on: ARPE-19; experiment: Induction of autophagy in human ARPE-19 cells assessed as appearance of abnormal punctae at 25 uM measured after 1 hr under starvation/refeed condition by immunofluorescence analysis; format: functional, cell-based
Procedure, shortened: as §5

[28] = target: T1, mTORC1 (Homo sapiens); experiment: Inhibition of mTORC1 reactivation in human ARPE-19 cells assessed as reduction of 4E-BP1 phosphorylation at 10 uM preincubated for 4 hrs under starvation/refeed condition measured after 1 hr in complete medium by Western blot analysis; format: cell-based; details: time 5.0 hrs
Procedure, shortened: as §6

T1 sequence (Q8N122 whole entry, looked up, other chains not shown): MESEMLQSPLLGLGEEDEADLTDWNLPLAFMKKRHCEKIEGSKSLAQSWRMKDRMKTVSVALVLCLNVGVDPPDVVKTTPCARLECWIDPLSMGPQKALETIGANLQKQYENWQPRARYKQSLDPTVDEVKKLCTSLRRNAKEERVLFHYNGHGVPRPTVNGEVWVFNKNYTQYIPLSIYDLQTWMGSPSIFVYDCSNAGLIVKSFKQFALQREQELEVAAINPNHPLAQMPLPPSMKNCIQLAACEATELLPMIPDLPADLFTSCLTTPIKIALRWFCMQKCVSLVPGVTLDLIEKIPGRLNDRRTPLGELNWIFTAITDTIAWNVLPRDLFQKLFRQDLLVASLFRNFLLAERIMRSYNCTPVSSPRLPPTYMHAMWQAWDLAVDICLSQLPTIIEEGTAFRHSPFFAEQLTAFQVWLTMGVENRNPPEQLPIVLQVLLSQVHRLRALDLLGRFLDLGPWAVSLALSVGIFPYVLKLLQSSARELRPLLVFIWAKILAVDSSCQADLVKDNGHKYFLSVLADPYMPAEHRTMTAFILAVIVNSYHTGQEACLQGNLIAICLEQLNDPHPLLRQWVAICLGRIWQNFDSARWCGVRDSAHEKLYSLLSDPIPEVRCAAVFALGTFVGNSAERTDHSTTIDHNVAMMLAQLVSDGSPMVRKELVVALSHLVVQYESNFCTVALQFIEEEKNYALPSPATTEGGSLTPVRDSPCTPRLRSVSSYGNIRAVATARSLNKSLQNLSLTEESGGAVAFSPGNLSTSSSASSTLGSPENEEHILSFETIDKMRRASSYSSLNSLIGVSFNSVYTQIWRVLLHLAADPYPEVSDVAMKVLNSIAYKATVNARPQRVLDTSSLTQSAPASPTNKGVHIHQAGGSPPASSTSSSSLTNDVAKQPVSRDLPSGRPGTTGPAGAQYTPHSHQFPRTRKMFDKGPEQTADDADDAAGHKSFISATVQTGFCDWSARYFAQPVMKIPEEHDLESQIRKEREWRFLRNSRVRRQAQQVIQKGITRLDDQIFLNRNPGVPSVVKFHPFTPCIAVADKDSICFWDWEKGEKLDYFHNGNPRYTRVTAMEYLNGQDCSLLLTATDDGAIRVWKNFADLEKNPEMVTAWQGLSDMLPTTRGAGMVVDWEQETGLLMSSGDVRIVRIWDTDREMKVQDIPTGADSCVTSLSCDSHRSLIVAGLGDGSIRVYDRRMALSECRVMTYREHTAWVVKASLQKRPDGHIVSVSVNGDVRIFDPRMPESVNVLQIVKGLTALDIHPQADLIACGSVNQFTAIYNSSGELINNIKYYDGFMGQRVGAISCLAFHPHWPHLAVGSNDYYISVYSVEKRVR
T1 sequence (Q9BVC4 whole entry, looked up, other chains not shown): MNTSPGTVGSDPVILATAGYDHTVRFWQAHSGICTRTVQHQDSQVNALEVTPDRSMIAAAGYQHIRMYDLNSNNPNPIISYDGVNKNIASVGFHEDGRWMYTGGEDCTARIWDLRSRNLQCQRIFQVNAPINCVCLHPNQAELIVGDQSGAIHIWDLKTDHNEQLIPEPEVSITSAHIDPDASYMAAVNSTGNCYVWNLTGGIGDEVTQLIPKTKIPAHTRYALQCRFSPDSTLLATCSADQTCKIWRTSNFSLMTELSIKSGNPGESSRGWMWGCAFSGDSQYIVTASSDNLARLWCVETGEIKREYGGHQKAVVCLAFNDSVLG

CNC(=O)c1cccc(Cn2nc(C)c(NC(=O)c3ccc(COc4ccc(C(F)(F)F)cc4C)cc3)c2C)c1
fold change (FC) [1]: 1.7 | Activity [2]: Dose-Dependent Effect | inhibition [3]: Dose-Dependent Effect | remaining at 6 h [4]: 88% | remaining at 24 h [5]: 93% | EC50 at 72 h [6]: 7.1 µM | EC50 [7]: 0.62 µM | fold change (FC) [8]: 3.3 | Activity [9]: Active | remaining at 24 h [10]: 100% | Activity [11]: Active | Activity [12]: inactive | Activity [13]: Active | Activity [14]: Active | remaining at 6 h [15]: 98% | Activity [16]: Active | solubility thermodynamic at 48 h [17]: 166 µM (≈ 91.4 µg/mL) | inhibition [18]: 78% | fold change (FC) [19]: 1.7 | inhibition [20]: Active | Activity [21]: Active | Activity [22]: Active | Activity [23]: Active | Activity [24]: Active | Activity [25]: inactive | Activity [26]: Active | Activity [27]: Active | Activity [28]: Active
